Broadly, the solubility is the concentration that dissolves in the medium under given conditions. Low values mean little dissolved substance, high ones much dissolved substance. As usually defined, the pEC50 is the negative decadic logarithm of the EC50, by convention in mol/L. The pIC50 is −log10 of the IC50, conventionally taken in molar units. The Aqueous solubility is how much of the substance goes into solution per volume. Higher therefore signals much dissolved substance.

Data set [1] relates to Akt pS473 in LNCaP/shPIK3CB#3 cells. As to the kind of experiment: Western blot of Akt pS473. It is filed as cell-based. The conditions noted are these: LNCaP/shPIK3CB#3, 5 μM, 4 h. In general terms: In western blotting, separated proteins are transferred to a membrane and probed.
In data set [2] the test system is Akt pS473 in LNCaP cells. As to the kind of experiment: Western blot of Akt pS473. It is filed as cell-based. The conditions noted are these: 5 μM, 4 h.
Data set [3] addresses VPS34 (Homo sapiens, UniProt Q8NEB9). As to the kind of experiment: cell lysate CETSA. It counts as binding. The gist of the method: (§1)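 Exponentially grown PC-3 cells in RIPA with protease inhibitors were put through three liquid-nitrogen freeze-thaw cycles, then ultracentrifuged 20 min at 4°C. Soluble lysate was incubated with test compound (5 μM) or DMSO for 45 min at room temperature. Aliquots were heated 3 min at 37–69°C in 4°C steps, cooled 3 min, and spun. Supernatant was Western blotted. Bands were normalized to 0–100% and fitted with a Boltzmann sigmoid. ΔTm50 is the compound-minus-solvent temperature at 50% band loss. Three experiments.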

Data set [4] concerns Akt. Nature of the data set: cell lysate CETSA. It counts as binding. The conditions noted are these: cell lysate (in vitro), PC-3, compound 5 μM. The gist of the method:
as §1

Data set [5] addresses T1, p110β (Homo sapiens, UniProt P42338). As to the kind of experiment: whole cell CETSA. It counts as cell-based. The settings on record: whole cell (in vivo), PC-3. The gist of the method: (§2)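 Intact PC-3 cells in regular media treated with test compound or solvent for 4 hrs, washed and collected in cold PBS. Aliquoted pellets heated 3 min at 37–69°C (4°C steps), cooled 2 min at room temperature, then iced. Lysed in RIPA by three liquid-nitrogen freeze-thaw cycles; soluble fraction Western blotted. Densities normalized 0–100%, Boltzmann sigmoid fit; ΔTm50 as compound vs solvent shift at 50% band loss.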

In data set [6] the target is p110γ (Homo sapiens, UniProt P48736). Nature of the data set: cell lysate CETSA. It is filed as binding. The gist of the method:
as §1

Data set [7] is described as follows: aqueous solubility assay. It is filed as physicochemical.
In data set [8] the target is p110α (Homo sapiens, UniProt P42336). Nature of the data set: cell lysate CETSA. It is filed as binding. The gist of the method:
as §1

Data set [9] relates to Akt. As to the kind of experiment: whole cell CETSA. The settings on record: whole cell (in vivo), PC-3. It is filed as cell-based. The gist of the method:
as §2

For data set [10], the target named is T1, p110β. As to the kind of experiment: cell lysate CETSA. It is filed as binding. The gist of the method:
as §1

For data set [11], the system named is C4-2B cells. Nature of the data set: flow cytometry cell cycle analysis. It is filed as cell-based. The settings on record: 16 h after 10% FBS. The gist of the method: (§3)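 Cells serum-starved overnight to synchronise, pretreated 30 min with solvent or test compound, then stimulated with 10% FBS for 16 h. Cells trypsinized, fixed and stained with propidium iodide. Counted on a flow cytometer (FACS) and cell cycle phase distribution calculated. Mean and SEM from at least three repeated experiments.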
Background: Flow cytometry measures light scatter and fluorescence of single cells or particles in a stream.

For data set [12], the system named is cyclin D1, CDK6 and p27^kip1 in C4-2B/MDV-R cells. Nature of the data set: Western blot of G1 phase proteins. It is filed as cell-based. The conditions noted are these: 5 μM. The gist of the method:
(§4)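 After overnight serum starvation, cells received a 30-min pretreatment with solvent or test compound (5 μM), were stimulated with 10% FBS and were harvested at several time points. Lysates (RIPA plus protease inhibitors) were immunoblotted on PVDF for cyclin D1, CDK6 and p27kip1, with chemiluminescent detection and actin as loading control.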

The test system of data set [13] is C4-2B/MDV-R cells. As to the kind of experiment: flow cytometry cell cycle analysis. It is filed as cell-based. The conditions noted are these: 16 h after 10% FBS. The gist of the method: as §3
Data set [14] relates to Akt pS473 in C4-2B/MDV-R cells. As to the kind of experiment: Western blot of FBS-stimulated Akt pS473. It is filed as cell-based. The conditions noted are these: 5 μM. The gist of the method:
(§5)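 Cells serum-starved overnight, pretreated with test compound, then given 10% FBS. Lysates made in RIPA buffer with protease inhibitor cocktail, equal protein run on SDS-PAGE and transferred to PVDF. Blocked in 10% nonfat milk 1 hr, primary antibody (Akt pS473) overnight at 4°C, HRP secondary, chemiluminescent detection. Actin used as loading control.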

Data set [15] concerns cyclin D1, CDK6 and p27^kip1 in C4-2B cells. As to the kind of experiment: Western blot of G1 phase proteins. The conditions noted are these: 5 μM. It counts as cell-based. The gist of the method: as §4
Data set [16] deals with C4-2B/MDV-R cells. As to the kind of experiment: WST-8 cell growth inhibition. It counts as cell-based. The settings on record: read-out: Cell Growth Inhibition EC50 (95% CI). The gist of the method: (§6)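 Cells seeded at 8,000 per well and grown 24 hrs, then exposed to increasing concentrations of test compound or solvent for 3 days. WST-8 reagent added for 2 hrs at 37°C and OD read at 450 nm. Growth inhibition taken as percentage of solvent control OD. EC50 from log concentration vs normalized response fit, variable slope. Three independent experiments.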
(In general: Tetrazolium dyes change colour on reduction, which living cells bring about.)

Data set [17] has as its system PC-3 cells. As to the kind of experiment: WST-8 cell growth inhibition. It is filed as cell-based. The settings on record: read-out: Cell Growth Inhibition EC50 (95% CI). The gist of the method: as §6
The subject of data set [18] is Akt pS473 in C4-2B cells. Nature of the data set: Western blot of FBS-stimulated Akt pS473. It counts as cell-based. The settings on record: 5 μM. The gist of the method: as §5
Data set [19] concerns 22RV1 cells. Nature of the data set: WST-8 cell growth inhibition. It counts as cell-based. The conditions noted are these: read-out: Cell Growth Inhibition EC50 (95% CI). The gist of the method:
as §6

Data set [20] deals with C4-2B cells. Nature of the data set: WST-8 cell growth inhibition. It counts as cell-based. The settings on record: read-out: Cell Growth Inhibition EC50 (95% CI). The gist of the method:
as §6

In data set [21] the target is human p110δ/p85α (Homo sapiens, UniProt O00329). Nature of the data set: Kinase-Glo Plus luminescent kinase assay. It counts as biochemical. The settings on record: read-out: IC50 p110δ; 2 μM ATP, 37°C, 2 h.
Data set [22] has as its target human p110α/p85α (Homo sapiens, UniProt P42336). As to the kind of experiment: Kinase-Glo Plus luminescent kinase assay. It counts as biochemical. The conditions noted are these: read-out: IC50 p110α; 2 μM ATP, 37°C, 2 h.
Setting [23] is: cell lysate (in vitro), PC-3, compound 5 μM.

SMILES strings stand for the structures. pEC50, pIC50: −log10 of the molar value. Several values for one entry are separate records, joined by “and”; a condition that tells them apart may be missing. Equal entries are not always repeated. Where two headings read alike, the source gives them in different places.

T1 sequence (P42338 whole entry): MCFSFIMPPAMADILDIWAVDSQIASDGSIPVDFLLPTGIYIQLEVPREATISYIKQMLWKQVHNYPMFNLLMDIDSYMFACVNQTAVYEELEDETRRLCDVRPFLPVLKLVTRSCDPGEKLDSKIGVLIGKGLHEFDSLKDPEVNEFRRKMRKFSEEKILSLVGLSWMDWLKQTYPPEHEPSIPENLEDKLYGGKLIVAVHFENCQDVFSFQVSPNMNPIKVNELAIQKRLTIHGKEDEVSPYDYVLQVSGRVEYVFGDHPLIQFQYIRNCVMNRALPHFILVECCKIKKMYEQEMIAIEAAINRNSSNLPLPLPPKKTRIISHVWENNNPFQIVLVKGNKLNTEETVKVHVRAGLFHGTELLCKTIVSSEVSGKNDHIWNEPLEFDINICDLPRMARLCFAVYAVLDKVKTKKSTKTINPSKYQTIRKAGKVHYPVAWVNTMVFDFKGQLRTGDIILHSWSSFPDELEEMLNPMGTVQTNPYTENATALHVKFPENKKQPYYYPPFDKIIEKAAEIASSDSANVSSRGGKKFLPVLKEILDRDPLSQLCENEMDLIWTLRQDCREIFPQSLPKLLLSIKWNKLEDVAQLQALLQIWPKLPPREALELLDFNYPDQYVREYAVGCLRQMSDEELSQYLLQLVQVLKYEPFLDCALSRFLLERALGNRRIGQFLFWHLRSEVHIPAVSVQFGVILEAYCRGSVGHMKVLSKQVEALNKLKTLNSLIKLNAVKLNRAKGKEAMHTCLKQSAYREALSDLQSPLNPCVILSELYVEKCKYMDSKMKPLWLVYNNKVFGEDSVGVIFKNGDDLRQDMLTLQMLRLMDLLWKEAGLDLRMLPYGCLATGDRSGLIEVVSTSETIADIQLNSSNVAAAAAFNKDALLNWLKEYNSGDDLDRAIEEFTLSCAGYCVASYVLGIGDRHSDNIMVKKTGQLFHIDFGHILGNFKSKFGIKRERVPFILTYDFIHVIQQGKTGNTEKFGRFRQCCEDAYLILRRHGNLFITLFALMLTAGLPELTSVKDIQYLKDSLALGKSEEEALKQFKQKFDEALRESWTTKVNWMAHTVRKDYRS
p110α, sequence (P42336 whole entry): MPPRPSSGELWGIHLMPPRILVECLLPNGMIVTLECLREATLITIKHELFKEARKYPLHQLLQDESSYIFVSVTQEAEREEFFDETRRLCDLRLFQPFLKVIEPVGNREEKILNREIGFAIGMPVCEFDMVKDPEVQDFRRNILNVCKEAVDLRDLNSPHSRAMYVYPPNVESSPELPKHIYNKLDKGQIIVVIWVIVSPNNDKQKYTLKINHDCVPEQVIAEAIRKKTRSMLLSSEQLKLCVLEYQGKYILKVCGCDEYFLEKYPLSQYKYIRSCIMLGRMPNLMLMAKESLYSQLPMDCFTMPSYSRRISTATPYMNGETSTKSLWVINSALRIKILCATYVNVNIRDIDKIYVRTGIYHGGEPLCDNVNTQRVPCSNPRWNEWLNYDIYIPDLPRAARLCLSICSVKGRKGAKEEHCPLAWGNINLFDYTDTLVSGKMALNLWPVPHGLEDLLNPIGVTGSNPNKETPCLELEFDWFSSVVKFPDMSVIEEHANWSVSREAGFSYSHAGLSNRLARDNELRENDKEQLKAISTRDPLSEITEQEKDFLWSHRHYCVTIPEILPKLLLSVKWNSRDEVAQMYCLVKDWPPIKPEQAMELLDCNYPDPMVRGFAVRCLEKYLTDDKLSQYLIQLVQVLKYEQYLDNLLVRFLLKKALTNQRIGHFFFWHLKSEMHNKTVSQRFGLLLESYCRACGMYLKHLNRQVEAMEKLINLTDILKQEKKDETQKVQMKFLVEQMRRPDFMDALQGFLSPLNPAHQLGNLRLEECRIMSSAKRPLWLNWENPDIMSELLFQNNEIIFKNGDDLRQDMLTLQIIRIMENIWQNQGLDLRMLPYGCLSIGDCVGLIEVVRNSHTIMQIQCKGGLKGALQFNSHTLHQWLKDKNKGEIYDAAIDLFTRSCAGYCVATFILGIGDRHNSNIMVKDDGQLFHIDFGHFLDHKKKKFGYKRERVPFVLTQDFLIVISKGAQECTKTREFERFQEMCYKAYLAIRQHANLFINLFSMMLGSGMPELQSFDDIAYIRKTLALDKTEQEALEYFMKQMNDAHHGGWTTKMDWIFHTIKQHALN
p110γ, sequence (P48736 whole entry): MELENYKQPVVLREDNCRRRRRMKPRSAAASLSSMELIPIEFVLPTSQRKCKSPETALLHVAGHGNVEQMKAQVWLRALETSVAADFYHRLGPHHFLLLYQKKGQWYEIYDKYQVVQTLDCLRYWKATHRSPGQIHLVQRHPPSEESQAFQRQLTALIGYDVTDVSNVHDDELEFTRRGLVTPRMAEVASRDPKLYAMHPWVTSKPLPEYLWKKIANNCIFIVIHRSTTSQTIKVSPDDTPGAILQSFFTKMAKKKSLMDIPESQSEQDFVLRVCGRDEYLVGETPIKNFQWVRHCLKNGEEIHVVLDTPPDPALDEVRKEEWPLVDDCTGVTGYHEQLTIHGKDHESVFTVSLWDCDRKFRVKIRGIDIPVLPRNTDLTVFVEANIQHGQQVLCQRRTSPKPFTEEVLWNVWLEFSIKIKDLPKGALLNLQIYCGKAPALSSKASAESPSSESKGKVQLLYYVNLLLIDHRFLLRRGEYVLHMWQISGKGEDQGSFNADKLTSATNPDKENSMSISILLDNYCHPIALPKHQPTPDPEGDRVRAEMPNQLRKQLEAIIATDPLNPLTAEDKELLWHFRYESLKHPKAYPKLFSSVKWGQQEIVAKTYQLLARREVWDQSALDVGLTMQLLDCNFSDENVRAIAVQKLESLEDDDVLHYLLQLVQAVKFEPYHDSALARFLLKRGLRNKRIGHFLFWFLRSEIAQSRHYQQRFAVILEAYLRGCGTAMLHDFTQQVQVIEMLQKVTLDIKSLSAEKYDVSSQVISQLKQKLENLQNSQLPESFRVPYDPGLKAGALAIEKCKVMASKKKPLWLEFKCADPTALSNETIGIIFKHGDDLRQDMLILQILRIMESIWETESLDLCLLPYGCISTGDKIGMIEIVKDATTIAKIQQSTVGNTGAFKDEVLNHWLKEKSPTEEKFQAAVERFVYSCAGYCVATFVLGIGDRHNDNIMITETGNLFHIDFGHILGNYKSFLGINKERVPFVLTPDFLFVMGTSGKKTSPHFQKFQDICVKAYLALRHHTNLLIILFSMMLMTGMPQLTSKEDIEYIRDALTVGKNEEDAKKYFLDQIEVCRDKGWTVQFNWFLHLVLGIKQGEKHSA
VPS34, sequence (Q8NEB9 whole entry): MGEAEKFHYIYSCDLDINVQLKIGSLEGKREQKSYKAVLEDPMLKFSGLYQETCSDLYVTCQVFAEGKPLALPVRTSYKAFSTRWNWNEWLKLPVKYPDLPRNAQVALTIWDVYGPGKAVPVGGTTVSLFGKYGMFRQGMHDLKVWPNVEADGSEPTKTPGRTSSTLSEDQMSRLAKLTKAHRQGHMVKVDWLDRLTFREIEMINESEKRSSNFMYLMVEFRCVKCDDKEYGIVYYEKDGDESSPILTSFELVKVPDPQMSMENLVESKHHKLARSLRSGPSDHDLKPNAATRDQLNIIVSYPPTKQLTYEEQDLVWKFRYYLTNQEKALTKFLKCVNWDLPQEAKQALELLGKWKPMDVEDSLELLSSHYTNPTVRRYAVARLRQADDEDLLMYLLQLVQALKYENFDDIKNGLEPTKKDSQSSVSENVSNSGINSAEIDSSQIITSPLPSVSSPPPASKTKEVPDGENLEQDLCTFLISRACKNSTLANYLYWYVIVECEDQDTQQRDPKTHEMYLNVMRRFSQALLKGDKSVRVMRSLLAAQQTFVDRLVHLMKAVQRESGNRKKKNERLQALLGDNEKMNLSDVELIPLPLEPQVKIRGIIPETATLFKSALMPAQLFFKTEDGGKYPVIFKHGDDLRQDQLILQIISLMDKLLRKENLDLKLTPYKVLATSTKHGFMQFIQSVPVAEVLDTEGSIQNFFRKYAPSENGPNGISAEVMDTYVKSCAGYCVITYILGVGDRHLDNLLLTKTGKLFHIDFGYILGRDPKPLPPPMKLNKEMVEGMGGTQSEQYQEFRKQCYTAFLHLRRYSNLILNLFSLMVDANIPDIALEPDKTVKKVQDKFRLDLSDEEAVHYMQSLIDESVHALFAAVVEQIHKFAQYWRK
human p110α/p85α, sequence (P42336 whole entry): as the sequence (P42336 whole entry) above
human p110α/p85α, sequence (P27986 whole entry partner): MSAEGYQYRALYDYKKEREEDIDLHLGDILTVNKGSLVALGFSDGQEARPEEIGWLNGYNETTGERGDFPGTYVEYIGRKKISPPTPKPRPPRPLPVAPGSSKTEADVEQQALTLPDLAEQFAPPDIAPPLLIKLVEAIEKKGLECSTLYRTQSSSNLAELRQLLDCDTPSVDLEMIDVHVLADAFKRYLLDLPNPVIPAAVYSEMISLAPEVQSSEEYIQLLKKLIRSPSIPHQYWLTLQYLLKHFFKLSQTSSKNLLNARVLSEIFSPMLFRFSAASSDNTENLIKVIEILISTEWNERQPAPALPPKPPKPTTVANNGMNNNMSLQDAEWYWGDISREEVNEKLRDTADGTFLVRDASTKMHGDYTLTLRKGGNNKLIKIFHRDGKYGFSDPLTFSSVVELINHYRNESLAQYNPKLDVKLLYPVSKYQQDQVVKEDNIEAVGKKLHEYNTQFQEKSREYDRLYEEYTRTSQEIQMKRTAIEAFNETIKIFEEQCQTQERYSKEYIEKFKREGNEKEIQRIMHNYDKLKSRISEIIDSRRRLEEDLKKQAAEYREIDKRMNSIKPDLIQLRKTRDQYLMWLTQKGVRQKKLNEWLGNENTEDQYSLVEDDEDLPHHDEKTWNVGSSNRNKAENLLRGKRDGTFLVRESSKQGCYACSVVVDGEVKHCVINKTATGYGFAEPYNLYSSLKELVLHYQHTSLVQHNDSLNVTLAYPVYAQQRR

For the molecule `O=c1[nH]c2ccccc2n1C1CCN(Cc2ccc(-c3nc4cc5[nH]cnc5cc4nc3-c3ccccc3)cc2)CC1` [AKT-i8], the figures for the “effect on Akt pS473” value in data set [1] and in data set [2] were “retained their full capacity” and “completely abolished”, respectively.
For the molecule `Cc1cc([C@@H](C)Nc2ccccc2C(=O)O)c2nc(N3CCOCC3)cc(=O)n2c1` [AZD6482], the “effect on Akt pS473” value in [1] is listed as “only partially inhibited”; in data set [2], “completely abolished”.
As to `C[C@@H](Nc1cc(F)cc(F)c1)c1cc(C(=O)N(C)C)cc2c(=O)cc(N3CCOCC3)oc12` [AZD8186], the figures for the “effect on Akt pS473” value in data set [1] and in data set [2] were “only partially inhibited” and “completely abolished”, respectively.
Turning to `Nc1cc(C(F)(F)F)c(-c2cc(N3CCOCC3)nc(N3CCOCC3)n2)cn1` [BKM120], the “effect on Akt pS473” value in data set [1] is reported as “retained their full capacity”; in data set [2] it was “completely abolished”.
Take `CC(CC(C(N)=O)(c1ccccc1)c1ccccc1)N(C)C` (stereo not drawn) [BL139]: the ΔTm at 5 µM in data set [3] (human, 0.75 h, read-out: ΔTm50 VPS34) is 0.14 °C; in data set [6] (human, 0.75 h, read-out: ΔTm50 p110γ), 0.84 °C; in data set [8] (human, 0.75 h, read-out: ΔTm50 p110α), 1.51 °C; in data set [10] (human, 0.75 h, read-out: ΔTm50 p110β), 12.4 °C. For the same molecule, the “ΔTm50 Akt” value stood at 2.44 °C in data set [4] and 2.60 °C in data set [9]. Also, the “ΔTm50 p110β” value in data set [5] (240 min) amounted to 5.78 °C. In addition, the solubility in [7] (aqueous) was 37400 µg/mL and 99200 µM.
For the molecule `Cc1nc(NC(=O)N2CCC[C@H]2C(N)=O)sc1-c1ccnc(C(C)(C)C(F)(F)F)c1` [BYL719], the “effect on Akt pS473” value in [2] is listed as “partial inhibitory effect”.
Take `Cc1c(Cn2c(C)nc3c(C(=O)O)cc(N4CCOCC4)cc32)cccc1C(F)(F)F` [GSK2636771]: the “cell cycle distribution (G0/G1 and S-phase)” value in data set [11] and in data set [13] was “significantly increased G0/G1 population accompanied with a large reduction of S-phase cells” throughout. Also, the CDK6 protein levels entry in data set [12] and in data set [15] was “no obvious alteration” each time. In addition, the “FBS-induced increase of cyclin D1 protein levels” value in data set [12] and in data set [15] was “largely suppressed” in each case. Moreover, the “effect on FBS-stimulated Akt pS473 levels” value in data set [14] was “only partially suppressed”; in [18], “abolished”. For the same molecule, the “p27^kip1 protein levels” value in data set [15] was “largely elevated”. The negative logarithm of the EC50 (pEC50) is 4.37 in [16] (72 h); 4.84 in [17] (Homo sapiens, PC-3, 72 h); 4.58 in [19] (Homo sapiens, 22Rv1, 72 h); 4.54 in data set [20] (72 h). The “effect on Akt pS473” value in data set [1] is “lost their inhibitory effect”; in data set [2], “partial inhibitory effect”.
For the molecule `CNC(=O)c1ccc(N2C(=S)N(c3ccc(C#N)c(C(F)(F)F)c3)C(=O)C2(C)C)cc1F` [MDV3100], the “effect on FBS-stimulated Akt pS473 levels” value in data set [18] is “enhanced”.
For `Cc1cc(C(C)Nc2ccccc2)c2nc(N3CCOCC3)cc(=O)n2c1` (stereo not drawn) [TGX221], the “cell cycle distribution (G0/G1 and S-phase)” value in data set [11] and in data set [13] was “significantly increased G0/G1 population accompanied with a large reduction of S-phase cells” throughout. The “ΔTm50 VPS34” value in data set [3] (setting [23]) amounted to 0.42 °C. Moreover, the entries for the “ΔTm50 Akt” value in [4] and in data set [9] were 1.49 °C and 1.18 °C, respectively. In addition, the “ΔTm50 p110β” value is 1.72 °C in [5] and 04.02 °C in data set [10] (setting [23]). For the same molecule, the pIC50 in data set [21] was 6.43; in data set [22], 5.68. Also, the “ΔTm50 p110γ” value in data set [6] (setting [23]) is 0.68 °C. Moreover, the pEC50 was 4.50 in data set [16] (C4-2B/MDV-R, 3 days); 5.13 in data set [17] (PC-3, 3 days); 4.75 in data set [19] (22RV1, 3 days); 4.65 in [20] (C4-2B, 3 days). Also, the Aqueous solubility in data set [7] was < 1.0 mg/ml and <2.74 mM. In data set [8] (setting [23]), the “ΔTm50 p110α” value was 1.57 °C. The results for the “effect on Akt pS473” value in [1] and in data set [2] were “lost their inhibitory effect” and “partial inhibitory effect”, respectively.

These data come from PMC5527967 (The Prostate, 2017).
